Results on 13 compounds are retold here after ChEMBL document CHEMBL5230083, “Novel 2, 5-diketopiperazine derivatives as potent selective histone deacetylase 6 inhibitors: Rational design, synthesis and antiproliferative activity” (Eur J Med Chem, 2020).

Series [1] is filed under the species Homo sapiens. In words: Selectivity index, ratio of IC50 for inhibition of HDAC8 (unknown origin) to IC50 for inhibition of HDAC6 (unknown origin). The gist of the method:
(§1)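 Ratio of IC50 values, each from a Fluor de Lys fluorogenic HDAC assay run in duplicate.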

The species entered for series [2] is Homo sapiens. The experiment in a line: Selectivity index, ratio of IC50 for inhibition of HDAC1 (unknown origin) to IC50 for inhibition of HDAC6 (unknown origin). A digest of the protocol: as §1
The next series has as its system U-266. The experiment in a line: cells. In kind it is functional, cell-based. Particulars: Homo sapiens, U-266, 72 h.
Series [3] addresses T1, Protein deacetylase HDAC6 (Homo sapiens, UniProt Q9UBN7).
T1 sequence (Q9UBN7 whole entry): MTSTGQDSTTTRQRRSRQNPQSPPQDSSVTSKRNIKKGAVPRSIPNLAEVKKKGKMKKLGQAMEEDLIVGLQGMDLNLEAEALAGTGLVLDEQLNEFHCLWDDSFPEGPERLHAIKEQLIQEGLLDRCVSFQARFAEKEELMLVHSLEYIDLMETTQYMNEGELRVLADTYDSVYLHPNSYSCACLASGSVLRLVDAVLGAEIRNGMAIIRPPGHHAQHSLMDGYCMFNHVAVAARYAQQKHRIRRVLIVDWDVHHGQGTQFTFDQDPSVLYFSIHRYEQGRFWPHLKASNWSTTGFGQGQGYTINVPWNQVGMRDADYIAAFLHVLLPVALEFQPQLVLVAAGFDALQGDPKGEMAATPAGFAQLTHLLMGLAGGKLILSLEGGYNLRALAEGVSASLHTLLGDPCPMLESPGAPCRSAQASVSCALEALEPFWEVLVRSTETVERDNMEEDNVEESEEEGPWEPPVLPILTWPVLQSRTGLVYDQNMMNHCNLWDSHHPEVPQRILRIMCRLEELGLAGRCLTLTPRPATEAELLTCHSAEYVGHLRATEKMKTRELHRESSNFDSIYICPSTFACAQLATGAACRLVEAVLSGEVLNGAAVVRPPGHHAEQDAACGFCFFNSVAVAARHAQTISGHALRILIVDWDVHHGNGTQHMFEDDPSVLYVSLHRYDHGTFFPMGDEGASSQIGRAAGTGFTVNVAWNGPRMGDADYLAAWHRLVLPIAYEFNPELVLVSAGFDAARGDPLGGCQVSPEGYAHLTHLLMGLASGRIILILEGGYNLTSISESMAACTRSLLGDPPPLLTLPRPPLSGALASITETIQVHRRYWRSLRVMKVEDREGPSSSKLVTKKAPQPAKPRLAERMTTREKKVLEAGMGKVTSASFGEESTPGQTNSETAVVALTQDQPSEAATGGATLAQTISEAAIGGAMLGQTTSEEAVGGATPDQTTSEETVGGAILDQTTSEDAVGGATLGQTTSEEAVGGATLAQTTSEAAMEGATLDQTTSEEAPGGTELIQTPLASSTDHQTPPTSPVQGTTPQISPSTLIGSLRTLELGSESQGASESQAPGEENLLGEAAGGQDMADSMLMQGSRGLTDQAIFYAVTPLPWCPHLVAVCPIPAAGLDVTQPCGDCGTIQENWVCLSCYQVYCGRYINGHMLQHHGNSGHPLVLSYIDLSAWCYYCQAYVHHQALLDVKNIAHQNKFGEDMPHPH
In words: Inhibition of HDAC6 (unknown origin) using Fluor de lys as substrate by fluorescence based analysis.

The target of another series is T2, Histone deacetylase 8 (Homo sapiens, UniProt Q9BY41).
T2 sequence (Q9BY41 whole entry): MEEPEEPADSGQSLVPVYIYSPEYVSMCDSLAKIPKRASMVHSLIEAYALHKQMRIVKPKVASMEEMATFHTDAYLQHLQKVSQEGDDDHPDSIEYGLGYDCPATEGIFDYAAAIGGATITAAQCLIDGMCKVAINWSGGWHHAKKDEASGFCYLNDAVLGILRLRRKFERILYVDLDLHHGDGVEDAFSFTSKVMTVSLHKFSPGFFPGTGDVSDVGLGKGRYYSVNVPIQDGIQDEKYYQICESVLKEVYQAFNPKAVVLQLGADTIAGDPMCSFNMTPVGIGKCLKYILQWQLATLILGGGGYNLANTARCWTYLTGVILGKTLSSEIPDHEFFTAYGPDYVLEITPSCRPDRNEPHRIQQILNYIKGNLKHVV
The experiment in a line: (§2) Inhibition of HDAC8 (unknown origin) using Fluor de lys as substrate by fluorescence based analysis.

Series [4] in a line: Cytotoxicity against human HS5 cells assessed as inhibition of cell growth incubated for 72 hrs by alamar blue assay. In kind it is toxicity, cell-based. The gist of the method:
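Cells were grown in IMDM with 20% FBS and penicillin/streptomycin at 37 °C in 5% CO2. Drug-treated cells were incubated 72 h. Alamar blue (1 mM solution) was then added for 5–6 h, and fluorescence read at 530/590 nm.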

Another series relates to RPMI-8226. The experiment in a line: cells. It is filed as functional, cell-based. Particulars: Homo sapiens, RPMI-8226, 72 h.
For another series, the target named is Histone deacetylase 1 (Homo sapiens, UniProt Q13547). The experiment in a line: Inhibition of HDAC1 (unknown origin) using Fluor de lys as substrate by fluorescence based analysis.
Series [5] is described as follows: Microsomal stability in human liver microsomes assessed as half life at 0.5 uM prewarmed for 5 mins followed by NADPH addition and measured for 90 mins by LC-MS/MS analysis. In kind it is ADME, Microsome. Particulars: time 95 min. A digest of the protocol: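 Incubation held 0.8 mg/mL human liver microsomes, MgCl2, potassium phosphate buffer pH 7.4 and 0.5 μM compound. After 5 min prewarming at 37 °C, NADPH started the reaction.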

Series [6] can be described thus: Inhibition of full length HDAC1/MTA1 (162 to 354 residues) (unknown origin) transfected in HEK293F cells using BOC-Lys-AMC as substrate incubated for 30 mins by fluorescence based analysis. The arrangement: species or system Homo sapiens.
For series [7], the system named is A549. In words: Antiproliferative activity against human A549 cells assessed as inhibition of cell growth incubated for 72 hrs by alamar blue assay. It is filed as functional, cell-based. Particulars: A549, 72 h. A digest of the protocol: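 Cells grown in IMDM with 20% FBS and penicillin/streptomycin at 37 °C, 5% CO2. Compound added to plated cells for 72 h. Alamar blue (1 mM solution) then added for 5–6 h, and fluorescence read at 530/590 nm. IC50 derived for single-agent treatment.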

Series [8] relates to A549. The experiment in a line: Antiproliferative activity against human A549 cells assessed as inhibition of cell growth incubated for 72 hrs in presence of (R)-4-((3,4-dibenzyl-2,5-dioxopiperazin-1-yl)methyl)-N-hydroxybenzamide by alamar blue assay. In kind it is functional, cell-based. Particulars: A549, 72 h. The gist of the method:
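Alamar blue assay in IMDM/20% FBS at 37 °C, 5% CO2. Cells were exposed to the two agents together for 72 h, with 5–6 h Alamar blue and fluorescence at 530/590 nm. IC50 in combination was determined. CI50 = IC50Ac/IC50As + IC50Bc/IC50Bs, comparing combination with single-agent IC50s.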

Series [9] addresses Histone deacetylase 8 (Homo sapiens) (UniProt Q9BY41). The description is as §2.

Where a name gives a salt, the structure may show the parent alone. The source made the active and inactive calls. The rule behind the calls is not given here. Square brackets hold non-standard residues; d marks the D form. Peptide text beside a SMILES is read from it. * marks the point of attachment. Asu = N[C@@H](CCCCCC(=O)O)C(=O)O; X1 = CC(=O)[C@H](Cc1cnc[nH]1)N*; NHOH = ON*

Histone deacetylase 1, sequence (Q13547 whole entry): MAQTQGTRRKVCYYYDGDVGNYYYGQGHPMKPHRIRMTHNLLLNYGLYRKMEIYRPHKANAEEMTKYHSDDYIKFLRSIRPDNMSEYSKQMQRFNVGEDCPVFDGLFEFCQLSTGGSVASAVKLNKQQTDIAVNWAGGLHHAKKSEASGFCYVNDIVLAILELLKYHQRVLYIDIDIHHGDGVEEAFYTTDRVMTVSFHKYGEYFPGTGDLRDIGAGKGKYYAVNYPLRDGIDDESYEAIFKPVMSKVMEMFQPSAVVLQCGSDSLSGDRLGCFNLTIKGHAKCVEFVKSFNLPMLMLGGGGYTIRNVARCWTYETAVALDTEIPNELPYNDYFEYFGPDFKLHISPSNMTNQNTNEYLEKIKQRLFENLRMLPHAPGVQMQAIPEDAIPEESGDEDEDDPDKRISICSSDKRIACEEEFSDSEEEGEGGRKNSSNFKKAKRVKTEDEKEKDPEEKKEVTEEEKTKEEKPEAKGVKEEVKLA

`O=C(NO)c1ccc(CN2CC(=O)N(Cc3cccc(Cl)c3)[C@H](Cc3ccccc3)C2=O)cc1`: the Ratio IC50 in the series filed under Homo sapiens [1] stood at 14; in the series listed under Homo sapiens [2], 838. For the same compound, the half-inhibitory concentration (IC50) is 23100 nM in the series with U-266; 10.5 nM in series [3]; 150 nM on Histone deacetylase 8; 13400 nM in the series on RPMI-8226; 8550 nM against Histone deacetylase 1. The half-inhibitory concentration (IC50) at 72 hrs in [4] is above 100000 nM.
`CN1C(=O)CN(Cc2ccc(C(=O)NO)cc2)C(=O)C1Cc1ccccc1` (racemic): in [3], the IC50 was 16.7 nM.
For `O=C(NO)c1ccc(CN2CC(=O)N(Cc3ccc(Cl)cc3)[C@H](Cc3ccccc3)C2=O)cc1`, the Ratio IC50 in the series filed under Homo sapiens [1] is 11; in the series listed under Homo sapiens [2] it was 786. Besides, the IC50 in series [3] was found to be 11.7 nM; against Histone deacetylase 8 it was 130 nM; at Histone deacetylase 1, 9200 nM.
For `O=C1CN(Cc2ccc(C(=O)NO)cc2)C(=O)[C@H](Cc2ccccc2)N1`, the Ratio IC50 worked out at 0.9 in the series filed under Homo sapiens [1] and 411 in the series listed under Homo sapiens [2]. For the same compound, the IC50 in [3] is 17.5 nM; at Histone deacetylase 8, 15.6 nM; on Histone deacetylase 1, 7200 nM.
With `O=C(NO)c1ccc(CN2CC(=O)N(Cc3ccccc3Cl)[C@H](Cc3ccccc3)C2=O)cc1`, the Ratio IC50 turned out to be 16 in the series listed under Homo sapiens [1] and 823 in the series filed under Homo sapiens [2]. Further, the half-life at 0.5 µM in series [5] is 10.1 h. Moreover, the IC50 in the series on U-266 was found to be 23400 nM; in series [3] it was 10.1 nM; against Histone deacetylase 8 it was 162 nM; in the series with RPMI-8226 it was 12100 nM; at Histone deacetylase 1 it was 8310 nM. The IC50 at 72 hrs in [4] was above 100000 nM.
Take `O=C1CN(Cc2ccc(C(=O)NO)cc2)C(=O)[C@H](Cc2c[nH]c3ccccc23)N1`: the IC50 in series [3] is 6.64 nM; on Histone deacetylase 8, 112 nM; against Histone deacetylase 1, 6390 nM.
`COc1cccc(CN2C(=O)CN(Cc3ccc(C(=O)NO)cc3)C(=O)[C@H]2Cc2ccccc2)c1`: the results for the Ratio IC50 in the series filed under Homo sapiens [1] and in the series listed under Homo sapiens [2] were 12 and 591, respectively. The concentration for half-maximal inhibition (IC50) in [3] worked out at 13.7 nM; against Histone deacetylase 8, 171 nM; against Histone deacetylase 1 it was 8100 nM.
On to `O=C1CN(Cc2ccc(C(=O)NO)cc2)C(=O)[C@@H](Cc2ccccc2)N1`, for which the Ratio IC50 in the series listed under Homo sapiens [1] worked out at 4; in the series listed under Homo sapiens [2], 959. Also, the IC50 worked out at 86300 nM in the series on U-266; 8.62 nM in series [3]; 30.9 nM on Histone deacetylase 8; 54400 nM in the series with RPMI-8226; 8270 nM on Histone deacetylase 1. Further, the IC50 at 72 hrs in [4] was above 100000 nM.
In turn, `CC(=O)[C@H](Cc1cnc[nH]1)NC(=O)[C@H](CCCN=C(N)N)NC(=O)[C@H](CCCCCC(=O)NO)NC(=O)CNC(=O)CN` (H-GG[Asu](NHOH)R-X1) came in with a concentration for half-maximal inhibition (IC50) in series [6] of 336 nM.
For the compound `O=C(NO)c1ccc(CC(=O)N(CCO)c2ccccc2)cc1`, the IC50 is 1990 nM against Histone deacetylase 8 and 1780 nM on Histone deacetylase 1.
Regarding `COc1cccc2c1C(=O)c1c(O)c3c(c(O)c1C2=O)C[C@@](O)(C(=O)CO)C[C@@H]3O[C@H]1C[C@H](N)[C@H](O)[C@H](C)O1` [DOXORUBICIN HYDROCHLORIDE], the IC50 with A549 [7] stood at 255 nM; with A549 [8], 152 nM.
Consider `O=C(CCCCCCNC(=O)c1cnc(N(c2ccccc2)c2ccccc2)nc1)NO` [RICOLINOSTAT], for which the half-life at 0.5 µM in [5] was 7.5 h. Moreover, the half-inhibitory concentration (IC50) with U-266 is above 100000 nM; in the series with RPMI-8226, 9260 nM.
In series [3], `O=C1CN(Cc2cccc(C(=O)NO)c2)C(=O)[C@H](Cc2ccccc2)N1` registered an IC50 of 4190 nM. The inhibition result (in series [9]; at Histone deacetylase 1) was “inactive” throughout.
